Assays:
[1] = tested on: Rattus norvegicus; experiment: Antiallergic activity in rat assessed as inhibition of egg albumin-induced passive cutaneous anaphylaxis at 3.4 mg/kg, iv treated for 30 secs followed by egg albumin-challenge measured after 30 mins relative to control; format: functional; settings: 0.5 h
[2] = tested on: Rattus norvegicus; experiment: Antiallergic activity in rat assessed as inhibition of egg albumin-induced passive cutaneous anaphylaxis at 25 mg/kg, po treated for 15 mins followed by egg albumin-challenge measured after 30 mins relative to control; format: functional
Outline: (§1)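 Oral PCA in rats: intradermal antiserum at four back sites (dose giving ~12×12 mm wheal), compound po 48 h later, 15 min before iv challenge with 0.5 mL saline containing 5 mg Evans blue plus 5 mg egg albumin; skin bluing read 30 min after challenge on two axes per wheal; six rats per dose versus ≥6 vehicle controls; percent inhibition from mean wheal size, one-sided t test.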

[3] = tested on: Lung; experiment: Antiallergic activity in passively sensitized albino rat lungs assessed as inhibition of antigen-induced histamine release at 1 x 10^-9 M by fluorometric analysis relative to control; format: functional
Outline: (§2)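 Fragmented lung from adult male Charles River albino rats, passively sensitized, then antigen-challenged with compound present; released histamine measured fluorometrically; inhibition reported relative to control, with replicate count given as number of separate lung preparations.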

[4] = Antiallergic activity in passively sensitized rhesus monkey lungs assessed as inhibition of antigen-induced histamine release at 1 x 10^-5 M by fluorometric analysis relative to control; format: functional, Macaca mulatta, Lung
Outline: (§3)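 Passively sensitized fragmented lung from a young adult male rhesus monkey, challenged with IgE-antihuman IgE; histamine release measured fluorometrically and SRS-A estimated by guinea pig ileum bioassay; inhibition relative to control; replicates given as number of separate lung preparations.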

[5] = Antiallergic activity in passively sensitized rhesus monkey lungs assessed as inhibition of antigen-induced histamine release at 5 x 10^-5 M by fluorometric analysis relative to control; format: functional, Macaca mulatta, Lung; outline: as §3
[6] = tested on: Lung; experiment: Antiallergic activity in passively sensitized albino rat lungs assessed as inhibition of antigen-induced histamine release at 1 x 10^-7 M by fluorometric analysis relative to control; format: functional; outline: as §2
[7] = Antiallergic activity in passively sensitized rhesus monkey lungs assessed as inhibition of antigen-induced slow reacting substance of anaphylaxis release at 1 x 10^-5 M relative to control; format: functional, Macaca mulatta, Lung; outline: as §3
[8] = Antiallergic activity in passively sensitized rhesus monkey lungs assessed as inhibition of antigen-induced histamine release at 5 x 10^-6 M by fluorometric analysis relative to control; format: functional, Macaca mulatta, Lung; outline: as §3
[9] = Antiallergic activity in passively sensitized rhesus monkey lungs assessed as inhibition of antigen-induced slow reacting substance of anaphylaxis release at 5 x 10^-5 M relative to control; format: functional, Macaca mulatta, Lung; outline: as §3
[10] = tested on: Lung; experiment: Antiallergic activity in passively sensitized albino rat lungs assessed as inhibition of antigen-induced histamine release at 1 x 10^-5 M by fluorometric analysis relative to control; format: functional; outline: as §2
[11] = tested on: Lung; experiment: Antiallergic activity in passively sensitized albino rat lungs assessed as inhibition of antigen-induced histamine release at 1 x 10^-6 M by fluorometric analysis relative to control; format: functional; outline: as §2
[12] = Antiallergic activity in passively sensitized rhesus monkey lungs assessed as inhibition of antigen-induced slow reacting substance of anaphylaxis release at 5 x 10^-6 M relative to control; format: functional, Macaca mulatta, Lung; outline: as §3
[13] = tested on: Lung; experiment: Antiallergic activity in passively sensitized albino rat lungs assessed as inhibition of antigen-induced histamine release at 1 x 10^-8 M by fluorometric analysis relative to control; format: functional; outline: as §2
[14] = tested on: Rattus norvegicus; experiment: Antiallergic activity in rat assessed as inhibition of egg albumin-induced passive cutaneous anaphylaxis at 0.2 mg/kg, iv treated for 30 secs followed by egg albumin-challenge measured after 30 mins relative to control; format: functional; settings: 0.5 h
[15] = tested on: Rattus norvegicus; experiment: Antiallergic activity in po dosed rat assessed as inhibition of egg albumin-induced passive cutaneous anaphylaxis treated for 15 mins followed by egg albumin-challenge measured after 30 mins; format: functional; settings: read-out: ID50 (the source's name); outline: as §1
[16] = tested on: Rattus norvegicus; experiment: Antiallergic activity in iv dosed rat assessed as inhibition of egg albumin-induced passive cutaneous anaphylaxis treated for 30 secs followed by egg albumin-challenge measured after 30 mins; format: functional; settings: 0.5 h, read-out: ID50 (the source's name)
[17] = Antiallergic activity in passively sensitized rhesus monkey lungs assessed as inhibition of antigen-induced slow reacting substance of anaphylaxis release at 1 x 10^-4 M relative to control; format: functional, Macaca mulatta, Lung; outline: as §3
[18] = Antiallergic activity in passively sensitized rhesus monkey lungs assessed as inhibition of antigen-induced histamine release at 1 x 10^-4 M by fluorometric analysis relative to control; format: functional, Macaca mulatta, Lung; outline: as §3
[19] = tested on: Rattus norvegicus; experiment: Antiallergic activity in rat assessed as inhibition of egg albumin-induced passive cutaneous anaphylaxis at 50 mg/kg, po treated for 15 mins followed by egg albumin-challenge measured after 30 mins relative to control; format: functional; outline: as §1
[20] = tested on: Rattus norvegicus; experiment: Ratio of DSCG ID50 to compound ID50 for antiallergic activity in iv dosed rat; format: functional
[21] = Antiallergic activity in passively sensitized rhesus monkey lungs assessed as inhibition of antigen-induced histamine release at 1 x 10^-6 M by fluorometric analysis relative to control; format: functional, Macaca mulatta, Lung; outline: as §3
[22] = Antiallergic activity in passively sensitized rhesus monkey lungs assessed as inhibition of antigen-induced slow reacting substance of anaphylaxis release at 1 x 10^-6 M relative to control; format: functional, Macaca mulatta, Lung; outline: as §3
[23] = Antiallergic activity in passively sensitized rhesus monkey lungs assessed as inhibition of antigen-induced slow reacting substance of anaphylaxis release at 2.7 x 10^-4 M relative to control; format: functional, Macaca mulatta, Lung; outline: as §3
[24] = Antiallergic activity in passively sensitized rhesus monkey lungs assessed as inhibition of antigen-induced histamine release at 2.7 x 10^-4 M by fluorometric analysis relative to control; format: functional, Macaca mulatta, Lung; outline: as §3
[25] = tested on: Lung; experiment: Antiallergic activity in passively sensitized albino rat lungs assessed as inhibition of antigen-induced histamine release at 2.7 x 10^-4 M by fluorometric analysis relative to control; format: functional; outline: as §2
[26] = Antiallergic activity in passively sensitized rhesus monkey lungs assessed as inhibition of antigen-induced histamine release at 5.3 x 10^-5 M by fluorometric analysis relative to control; format: functional, Macaca mulatta, Lung; outline: as §3
[27] = Antiallergic activity in passively sensitized rhesus monkey lungs assessed as inhibition of antigen-induced slow reacting substance of anaphylaxis release at 5.3 x 10^-5 M relative to control; format: functional, Macaca mulatta, Lung; outline: as §3
[28] = tested on: Lung; experiment: Antiallergic activity in passively sensitized albino rat lungs assessed as inhibition of antigen-induced histamine release at 1.3 x 10^-3 M by fluorometric analysis relative to control; format: functional; outline: as §2
[29] = tested on: Lung; experiment: Antiallergic activity in passively sensitized albino rat lungs assessed as inhibition of antigen-induced histamine release at 5.3 x 10^-5 M by fluorometric analysis relative to control; format: functional; outline: as §2
[30] = Antiallergic activity in passively sensitized rhesus monkey lungs assessed as inhibition of antigen-induced slow reacting substance of anaphylaxis release at 1.3 x 10^-3 M relative to control; format: functional, Macaca mulatta, Lung; outline: as §3
[31] = Antiallergic activity in passively sensitized rhesus monkey lungs assessed as inhibition of antigen-induced histamine release at 1.3 x 10^-3 M by fluorometric analysis relative to control; format: functional, Macaca mulatta, Lung; outline: as §3

SMILES: CC(=O)C1=C(O)/C(=C(\C)Nc2ccc(N)c(O)c2)C(=O)OC1=O
- inhibition in vivo at 3.4 mg/kg [1]: 50%
- inhibition in vivo at 25 mg/kg [2]: 40%

SMILES: CC(=O)Nc1cc(N/C(C)=C2\C(=O)OC(=O)C(C(C)=O)=C2O)ccc1O
- inhibition (INH) [3]: 43%
- inhibition (INH) [4]: -31%
- inhibition (INH) [5]: 25%
- inhibition (INH) [6]: 88%
- inhibition (INH) [7]: 5%
- inhibition (INH) [8]: -32%
- inhibition (INH) [9]: 33%
- inhibition (INH) [10]: 86%
- inhibition (INH) [11]: 76%
- inhibition (INH) [12]: -11%
- inhibition in vivo at 25 mg/kg [2]: 50%
- inhibition (INH) [13]: 53%
- inhibition in vivo at 0.2 mg/kg [14]: 50%

SMILES: CC(=O)C1=C(O)/C(=C(\C)Nc2ccc(O)c(NC(=O)C(C)C)c2)C(=O)OC1=O
- inhibition (INH) [6]: 81%
- inhibition (INH) [11]: 78%
- ED50 [15]: 3.3 mg/kg
- ED50 [16]: 0.2 mg/kg

SMILES: CC(=O)C1=C(O)/C(=C(\C)Nc2cc(N)cc(O)c2)C(=O)OC1=O.Cl
- inhibition (INH) [4]: -0.7%
- inhibition (INH) [7]: 5%
- inhibition (INH) [17]: 18%
- ED50 [15]: 8 mg/kg
- ED50 [16]: 0.5 mg/kg
- inhibition (INH) [18]: 24%

SMILES: CCC(=O)Nc1cc(NC(=O)CC)cc(N/C(C)=C2\C(=O)OC(=O)C(C(C)=O)=C2O)c1
- inhibition in vivo at 50 mg/kg [19]: 14%
- ED50 [16]: 0.003 mg/kg

SMILES: CC(=O)C1=C(O)/C(=C(\C)Nc2cc(NC(=O)C(O)CO)cc(NC(=O)C(O)CO)c2)C(=O)OC1=O (stereo not drawn)
- inhibition (INH) [4]: -20%
- Ratio [20]: 1000
- inhibition (INH) [7]: -0.5%
- inhibition (INH) [21]: -30%
- inhibition (INH) [17]: 7%
- ED50 [15]: 2.9 mg/kg
- inhibition (INH) [22]: -7%
- ED50 [16]: 0.0009 mg/kg
- inhibition (INH) [18]: 7%

SMILES: CC(=O)C1=C(O)/C(=C(\C)Nc2cc(NS(C)(=O)=O)cc(NS(C)(=O)=O)c2)C(=O)OC1=O
- inhibition in vivo at 50 mg/kg [19]: 9%
- ED50 [16]: 0.3 mg/kg

SMILES: O=C([O-])c1cc(=O)c2c(OCC(O)COc3cccc4oc(C(=O)[O-])cc(=O)c34)cccc2o1.[Na+].[Na+] [CROMOLYN SODIUM]
- inhibition (INH) [23]: 36%
- inhibition (INH) [24]: 37%
- inhibition (INH) [25]: 47%
- inhibition (INH) [26]: 11%
- inhibition (INH) [27]: 24%
- ED50 [16]: 0.9 mg/kg
- inhibition (INH) [28]: 56%
- inhibition (INH) [29]: 32%
- inhibition (INH) [30]: 27%
- inhibition (INH) [31]: 54%

— ChEMBL document CHEMBL3244146, “Pyranenamines: a new series of antiallergic compounds” (1979)
